For data set [1], the system named is MIA PaCa-2. The data set is described as follows: Synergistic inhibition of colony formation in human MIA PaCa-2 cells at 0.25 uM measured after 24 hrs in presence of As2O3 by crystal violet staining based assay. It is filed as functional, cell-based. Put shortly: (§1)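 Colony formation in 96-well plates seeded at 300 (MIA PaCa-2) or 600 (PANC-1) cells/well. Napabucasin, As2O3 or olaparib added 1 h before test compound; drugs on cells 24 h. Plates kept until controls were 80–90% confluent (7–9 days), then stained with 0.05% crystal violet and quantified. Synergy scored by HSA and Bliss models.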

Data set [2] relates to MIA PaCa-2. As to the kind of experiment: Inhibition of colony formation in human MIA PaCa-2 cells at 0.5 uM measured after 7 to 9 days in presence of iron chelator deferoxamine by crystal violet staining based assay. The conditions noted are these: time day 7-9. It counts as functional, cell-based. The method in brief: (§2)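 Cells seeded overnight in 96-well plates at 300 cells/well (MIA PaCa-2) or 600 cells/well (BxPC-3), in RPMI 1640 with 10% FBS. Inhibitor added 1 h before compound, then continuous exposure for 7–9 days until control wells were 80–90% confluent. Stained with 0.05% crystal violet for 30 min, imaged after overnight drying and quantified.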

Data set [3] relates to MIA PaCa-2. The data set is described as follows: Down regulation of PNPT1 gene expression in human MIA PaCa-2 cells at 3 times IC50 measured after 4 hrs by Trizol reagent based Bru labelling based gene sequence analysis. It counts as functional, cell-based. The method in brief:
(§3)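 Bru-seq: 2 × 10⁶ cells were seeded in duplicate and treated at 3 × IC50 for 4 h. Bromouridine (2 mM final) was added for the last 30 min at 37 °C. Total RNA was extracted in TRIzol. BrU-labelled RNA was captured with anti-BrdU magnetic beads, made into cDNA libraries and deep-sequenced.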

Data set [4] concerns MIA PaCa-2. The data set is described as follows: Cytotoxicity against human MIA PaCa-2 cells measured after 72 hrs by MTT assay. It counts as functional, cell-based. The conditions noted are these: MIA PaCa-2, 72 h. Put shortly: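 Cells were kept in RPMI 1640 with 10% FBS at 37 °C, 5% CO₂, under 35 passages. Cells were seeded, attached overnight and treated with compound or DMSO for 72 h. MTT was added at 0.3 mg/mL for 3 h, then dissolved in DMSO and read as absorbance at 570 nm. IC50 was fitted from the curve. Values are mean ± sd of three independent experiments.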
In general terms: Tetrazolium assays rely on reduction of a dye to a coloured formazan, in cell work by metabolically active cells.

Data set [5] has as its system MIA PaCa-2. As to the kind of experiment: Down regulation of LRPPRC expression in human MIA PaCa-2 cells at 3 times IC50 measured after 4 hrs in presence of NQO1 inhibitor dicoumarol by proteomics analysis. It is filed as functional, cell-based.
Data set [6] relates to MIA PaCa-2. The data set is described as follows: Down regulation of LRPPRC gene expression in human MIA PaCa-2 cells at 3 times IC50 measured after 4 hrs by Trizol reagent based Bru labelling based gene sequence analysis. It counts as functional, cell-based. Put shortly:
as §3

Data set [7] concerns MIA PaCa-2. The data set is described as follows: Down regulation of LRPPRC expression in human MIA PaCa-2 cells at 3 times IC50 measured after 4 hrs by proteomics analysis. It is filed as functional, cell-based.
Data set [8] deals with MIA PaCa-2. The data set is described as follows: Inhibition of colony formation in human MIA PaCa-2 cells at 0.5 to 2 uM measured after 7 to 9 days in presence of N-acetylcysteine by crystal violet staining based assay. It counts as functional, cell-based. As to conditions: dose microM 0.5-2, time day 7-9. Put shortly:
as §2

The test system of data set [9] is MIA PaCa-2. The data set is described as follows: Cytotoxicity against human MIA PaCa-2 cells measured after 72 hrs in presence of N-acetylcysteine by MTT assay. It is filed as functional, cell-based. The conditions noted are these: MIA PaCa-2, 72 h.
The nature of data set [10]: Drug metabolism in mouse plasma assessed as 5,8-dimethoxy-N-[4-(4-methylpiperazin-1-yl)phenyl]quinazolin-6-amine formation at 500 uM measured after 0.5 hrs by LC-MS/MS analysis. It counts as ADME, cell-free. Put shortly:
(§4)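 Compound (500 μM DMSO stock, 1 μL per 500 μL) was incubated in pooled mouse plasma. Samples were taken at 0.5 h and metabolites identified by LC-MS/MS.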

Data set [11] concerns PANC-1. The data set is described as follows: Down regulation of PNPT1 expression in human PANC-1 cells at 3 times IC50 measured after 1 to 24 hrs by proteomics analysis. It is filed as functional, cell-based. As to conditions: time hrs 1-24.
In data set [12] the test system is MIA PaCa-2. As to the kind of experiment: Inhibition of colony formation in human MIA PaCa-2 cells at 0.4 to 0.8 uM measured after 7 to 9 days in presence of ferroptosis inhibitor ferrostatin-1 by crystal violet staining based assay. It is filed as functional, cell-based. The conditions noted are these: dose microM 0.4-0.8, time day 7-9. The method in brief: as §2

In data set [13] the test system is PANC-1. As to the kind of experiment: Synergistic inhibition of colony formation in human PANC-1 cells at 0.25 to 0.5 uM measured after 24 hrs in presence of olaparib by crystal violet staining based assay. The conditions noted are these: dose microM 0.25-0.5, time 24.0 hrs. It counts as functional, cell-based. The method in brief: as §1
For data set [14], the system named is PANC-1. The data set is described as follows: Induction of DNA damage in human PANC-1 cells assessed as increase in H2AX phosphorylation at 1.2 to 1.8 uM measured after 4 hrs by Western blot analysis. It counts as functional, cell-based. The conditions noted are these: dose microM 1.2-1.8, time 4.0 hrs. Put shortly: (§5)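 Cells were treated 4 h at the stated concentrations and lysed in RIPA with protease and phosphatase inhibitors. 25 μg protein was resolved on 10% SDS gels, transferred to PVDF and probed for STAT3, pSTAT3, pH2AX and GAPDH. Detection used fluorescent secondary antibodies, with normalisation to loading control.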
(Immunoblotting shows a protein as a band on a membrane.)

Data set [15] deals with MIA PaCa-2. The data set is described as follows: Inhibition of colony formation in human MIA PaCa-2 cells at 0.375 to 0.75 uM measured after 7 to 9 days in presence of GPX4 inhibitor RSL3 by crystal violet staining based assay. As to conditions: dose microM 0.375-0.75, time day 7-9. It is filed as functional, cell-based. Put shortly:
as §2

The subject of data set [16] is MIA PaCa-2. As to the kind of experiment: Down regulation of PNPT1 expression in human MIA PaCa-2 cells at 3 times IC50 measured after 4 hrs by proteomics analysis. It counts as functional, cell-based.
Data set [17] concerns MIA PaCa-2. As to the kind of experiment: Induction of DNA damage in human MIA PaCa-2 cells assessed as increase in H2AX phosphorylation at 1 to 1.5 uM measured after 4 hrs by Western blot analysis. It is filed as functional, cell-based. The conditions noted are these: dose microM 1-1.5, time 4.0 hrs. The method in brief: as §5
The next data set deals with BXPC-3. The data set is described as follows: Inhibition of colony formation in human BXPC-3 cells at 0.375 uM measured after 7 to 9 days in presence of GPX4 inhibitor RSL3 by crystal violet staining based assay. As to conditions: time day 7-9. It is filed as functional, cell-based. Put shortly:
as §2

Data set [18] is described as follows: Drug metabolism in mouse plasma assessed as 7-hydroxy-6-[4-(4-methylpiperazin-1-yl)anilino]-6,7-dihydroquinazoline-5,8-dione formation at 500 uM measured after 0.5 hrs by LC-MS/MS analysis. It counts as ADME, cell-free. Put shortly: as §4
The subject of data set [19] is MIA PaCa-2. As to the kind of experiment: Induction of ferroptosis in human MIA PaCa-2 cells assessed as increase in lipid peroxidation measured after 24 hrs by C11-BODIPY dye based fluorescence assay. It is filed as functional, cell-based. The method in brief: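 MIA PaCa-2 cells were treated for the set time, then given 10 μM C11-BODIPY for 30 min at 37 °C and washed. Fluorescence was read at 581/591 nm (reduced dye) and 488/510 nm (oxidized dye). The intensity ratio was compared by unpaired t-test.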

Data set [20] relates to MIA PaCa-2. The data set is described as follows: Down regulation of LRPPRC expression in human MIA PaCa-2 cells at 3 times IC50 measured after 4 hrs in presence of NAC by proteomics analysis. It is filed as functional, cell-based.
The nature of data set [21]: Half life in mouse liver microsomes at 10 uM in presence of NADPH by LC-MS/MS analysis. As to conditions: liver microsomes. It is filed as ADME, Microsome. Put shortly:
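Compound (10 μM working solution in 0.1 M phosphate buffer with 3.3 mM MgCl₂) was incubated with mouse liver microsomes and NADPH. Verapamil served as reference. Samples were taken at 0, 5, 10, 15, 30, 45 and 60 min and centrifuged at 3500 g. Supernatant was run by LC-MS/MS. t1/2 came from the slope of ln(peak area ratio) against time.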

A short description of data set [22]: Drug metabolism in mouse plasma assessed as 2-amino-3-[6-[4-(4-methylpiperazin-1-yl)anilino]-5,8-dioxo-quinazolin-7-yl]sulfanyl-propanoic acid formation at 500 uM measured after 0.5 hrs by LC-MS/MS analysis. It is filed as ADME, cell-free. Put shortly: as §4

The record followed here is ChEMBL document CHEMBL4725371, “A Novel Redox Modulator Induces a GPX4-Mediated Cell Death That Is Dependent on Iron and Reactive Oxygen Species” (J Med Chem, 2020).

The source made the active and inactive calls. No cut-off for these calls is given here. Some results are limits rather than exact numbers.

What is called IC50 is the concentration that inhibits the measured activity by half. In general, half-life refers to the time in which the quantity being followed falls by half.

As for `CN1CCN(c2ccc(NC3=CC(=O)c4ncncc4C3=O)cc2)CC1`, the inhibition result with MIA PaCa-2 [1], in the data set on MIA PaCa-2 [12] and in the data set on PANC-1 [13] was “Active” throughout. Moreover, the inhibition result with MIA PaCa-2 [2], in the data set on MIA PaCa-2 [8], in the data set with MIA PaCa-2 [15] and with BXPC-3 was “inactive” in each case. The outcome in the data set on MIA PaCa-2 [3], with MIA PaCa-2 [6], in the data set on MIA PaCa-2 [7], in the data set on PANC-1 [14], in the data set with MIA PaCa-2 [16] and in the data set on MIA PaCa-2 [17] was Active. Also, the outcome in the data set with MIA PaCa-2 [20] was Active. Besides, the IC50 in the data set with MIA PaCa-2 [4] came out at 640 nM; with MIA PaCa-2 [9] it was 1110 nM. Moreover, the outcome in the data set with MIA PaCa-2 [5] and in the data set with PANC-1 [11] was inactive. Besides, the Drug metabolism result in data set [10], in [18] and in [22] was “Metabolite_Detected” in each case. Also, the Activity entry in the data set on MIA PaCa-2 [19] was “Dose-dependent effect”. Moreover, in data set [21], the half-life at 10 µM was more than 1 h.
